From ChEMBL document CHEMBL1287740, “Synthesis and bio-evaluation of alkylaminoaryl phenyl cyclopropyl methanones as antitubercular and antimalarial agents” (Bioorg Med Chem, 2010)
≈ marks a conversion by molar mass, not a printed value. Calls of active or inactive are those of the source. No cut-off for these calls is given here.

Assays:
[1] = Selectivity index, ratio of CC50 for african green monkey (Cercopithecus aethiops) Vero cells to IC50 for Plasmodium falciparum 3D7; assay type: functional
Method in brief: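 Ratio of Vero CC50 (resazurin fluorescence after 72 h exposure) to P. falciparum 3D7 IC50 (radiolabelled hypoxanthine uptake; 24 h compound exposure, then 48 h with label).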

[2] = Cytotoxicity against african green monkey Vero cells after 72 hrs; assay type: cell-based; conditions: chlorocebus sabaeus
Method in brief: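 Vero (C1008 monkey kidney) cells grown in MEM + 15% FBS, 5% CO2, 37 °C. Trypsinized cells at 1 × 10^5 cells/ml seeded and allowed to adhere overnight, then exposed to serial compound dilutions for 72 h. Resazurin added and fluorescence read after 4 h.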

Mycolicibacterium aurum [3] = experiment: Inhibition of type II fatty acid biosynthesis pathway in Mycobacterium aurum at 25 uM after 12 hrs by lacZ reporter assay relative to untreated control; assay type: functional
Method in brief: (§1)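 Recombinant M. aurum lacZ reporter strains (kasA promoter or hsp60 promoter) grown in Sauton's medium with kanamycin at 37 °C to 0.5 OD600, diluted to 0.04–0.05 OD, equilibrated 2 h, then treated 12 h at 37 °C (10, 25, 50, 75 µM). Cells sonicated in PBS pH 7.2 and protein normalized by Bradford. β-gal measured with ONPG (4 mg/ml), 30 min at 37 °C, stopped with Na2CO3, OD 410 nm. Triplicates, relative to untreated control.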

Mycolicibacterium aurum [4] = experiment: Inhibition of type II fatty acid biosynthesis pathway in Mycobacterium aurum at 50 uM after 12 hrs by lacZ reporter assay relative to untreated control; assay type: functional; method in brief: as §1
Plasmodium falciparum [5] = experiment: Antimalarial activity against Plasmodium falciparum 3D7 assessed as maturation of schizonts after 24 to 32 hrs by microdilution method; assay type: functional
Method in brief: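 P. falciparum 3D7 (chloroquine sensitive); twofold serial dilutions in complete RPMI 1640 from 10 mg/ml DMSO stocks, parasitized RBCs added (final hematocrit 3–4%, 1.0–2.0% parasitaemia, >95% rings). Incubated 24–32 h at 37 °C with 5% CO2. Thin smears stained with 15% Giemsa; schizont maturation scored against controls to give MIC.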

[6] = tested on: Mycobacterium tuberculosis; experiment: Antimicrobial activity against Mycobacterium tuberculosis H37Rv after 30 days by agar microdilution method; assay type: functional
Method in brief: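 Twofold dilutions of compound in DMSO incorporated into Middlebrook 7H10 medium with OADC supplement in slanted tubes, preincubated 37 °C for 24 h, then streaked with H37Rv harvested from L-J medium into 0.85% saline with 0.05% Tween-80 (5 × 10^5 bacilli per tube). Incubated at 37 °C; MIC = lowest concentration giving complete inhibition of colonies versus drug-free control.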

Plasmodium falciparum [7] = experiment: Antimalarial activity against Plasmodium falciparum 3D7 assessed as radiolabeled hypoxanthine uptake after 48 hrs by scintillation counting; assay type: functional, organism-based; conditions: 3D7, 48 h
Method in brief: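 Chloroquine-sensitive P. falciparum 3D7 asynchronous culture at 0.5% parasitaemia and 1.5% hematocrit, exposed to compounds for 24 h at 37 °C in CO2. Radiolabelled hypoxanthine (0.5 µCi/well) then added and incubation continued 48 h. Cells harvested onto filter paper, and radioactivity counted by scintillation β-counter. IC50 derived from hypoxanthine uptake.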

Q: For `CN1CCN(c2ccc(C(=O)/C=C/c3ccc(Cl)cc3)cc2)CC1`, which “Ratio CC50/IC50” value [1] is on record?
A: The value was 8.69.

Q: What about the CC50 at 72 h [2] of the same compound?
A: Its CC50 at 72 h is 102 µg/mL (≈ 301 µM).

Q: What about the inhibition at 25 µM (Mycolicibacterium aurum [3]) of the same compound?
A: The inhibition at 25 µM was 13.6%.

Q: And the inhibition at 50 µM (Mycolicibacterium aurum [4])?
A: Its inhibition at 50 µM is 14.7%.

Q: What about the MIC (Plasmodium falciparum [5]) of the same compound?
A: Its MIC is 50 µg/mL (≈ 147 µM).

Q: And the MIC [6]?
A: The MIC was 3.12 µg/mL (≈ 9.15 µM).

Q: What about the IC50 (Plasmodium falciparum [7]) of the same compound?
A: The IC50 was 11.8 µg/mL (≈ 34.6 µM).

Q: Which results are given for `O=C(c1ccc(NC2CCCCC2)cc1)C1CC1c1ccc(Cl)cc1` (stereo not given)?
A: Ratio CC50/IC50 [1]: 261.57; CC50 at 72 h [2]: 196 µg/mL (≈ 554 µM); inhibition (Mycolicibacterium aurum [3]): inactive; inhibition (Mycolicibacterium aurum [4]): inactive; MIC (Plasmodium falciparum [5]): 10 µg/mL (≈ 28.3 µM); MIC [6]: > 12.5 µg/mL; IC50 (Plasmodium falciparum [7]): 0.75 µg/mL (≈ 2.12 µM)

Q: With `CN1CCN(c2ccc(C(=O)C3CC3c3ccc(Cl)cc3)cc2)CC1` (stereo not given) as the compound, how does the “Ratio CC50/IC50” value [1] read?
A: The value was 151.96.

Q: What about the CC50 at 72 h [2] of the same compound?
A: The CC50 at 72 h was 82.1 µg/mL (≈ 231 µM).

Q: And the inhibition (Mycolicibacterium aurum [3])?
A: The inhibition was “inactive”.

Q: And the inhibition at 50 µM (Mycolicibacterium aurum [4])?
A: The inhibition at 50 µM was 0.17%.

Q: And the MIC (Plasmodium falciparum [5])?
A: The MIC was 10 µg/mL (≈ 28.2 µM).

Q: What about the MIC [6] of the same compound?
A: Its MIC is 6.25 µg/mL (≈ 17.6 µM).

Q: And the IC50 (Plasmodium falciparum [7])?
A: The IC50 was 0.54 µg/mL (≈ 1.52 µM).

Q: With `CCCCN(CCCC)c1ccc(C(=O)C2CC2c2ccc(Cl)cc2)cc1` (stereo not given) as the compound, how does the “Ratio CC50/IC50” value [1] read?
A: The value was 590.04.

Q: What about the CC50 at 72 h [2] of the same compound?
A: The CC50 at 72 h was 431 µg/mL (≈ 1120 µM).

Q: And the inhibition at 25 µM (Mycolicibacterium aurum [3])?
A: The inhibition at 25 µM was 41.5%.

Q: What about the inhibition at 50 µM (Mycolicibacterium aurum [4]) of the same compound?
A: Its inhibition at 50 µM is 37.5%.

Q: And the MIC (Plasmodium falciparum [5])?
A: Its MIC is 10 µg/mL (≈ 26 µM).

Q: And the MIC [6]?
A: Its MIC is 12.5 µg/mL (≈ 32.6 µM).

Q: And the IC50 (Plasmodium falciparum [7])?
A: The IC50 was 0.73 µg/mL (≈ 1.9 µM).

Q: For `CCCCCCCNc1ccc(C(=O)C2CC2c2ccc(Cl)cc2)cc1` (stereo not given), which “Ratio CC50/IC50” value [1] is on record?
A: Its value is 4975.

Q: What about the CC50 at 72 h [2] of the same compound?
A: Its CC50 at 72 h is 398 µg/mL (≈ 1080 µM).

Q: What about the inhibition (Mycolicibacterium aurum [3]) of the same compound?
A: The inhibition was “inactive”.

Q: What about the inhibition (Mycolicibacterium aurum [4]) of the same compound?
A: Its inhibition is “inactive”.

Q: What about the MIC (Plasmodium falciparum [5]) of the same compound?
A: Its MIC is 0.3 µg/mL (≈ 0.811 µM).

Q: What about the MIC [6] of the same compound?
A: Its MIC is over 12.5 µg/mL.

Q: And the IC50 (Plasmodium falciparum [7])?
A: The IC50 was 0.08 µg/mL (≈ 0.216 µM).

Q: Which results are given for `CCCCNc1ccc(C(=O)C2CC2c2ccc(Cl)cc2)cc1` (stereo not given)?
A: Ratio CC50/IC50 [1]: 958.69; CC50 at 72 h [2]: 316 µg/mL (≈ 965 µM); inhibition at 25 µM (Mycolicibacterium aurum [3]): 39.5%; inhibition at 50 µM (Mycolicibacterium aurum [4]): 60.9%; MIC (Plasmodium falciparum [5]): 0.6 µg/mL (≈ 1.83 µM); MIC [6]: 12.5 µg/mL (≈ 38.1 µM); IC50 (Plasmodium falciparum [7]): 0.33 µg/mL (≈ 1.01 µM)

Q: With `O=C(/C=C/c1ccc(Cl)cc1)c1ccc(N2CCOCC2)cc1` as the compound, how does the “Ratio CC50/IC50” value [1] read?
A: Its value is 7.33.

Q: And the CC50 at 72 h [2]?
A: Its CC50 at 72 h is 35.6 µg/mL (≈ 109 µM).

Q: What about the inhibition at 25 µM (Mycolicibacterium aurum [3]) of the same compound?
A: Its inhibition at 25 µM is 47.1%.

Q: What about the inhibition at 50 µM (Mycolicibacterium aurum [4]) of the same compound?
A: Its inhibition at 50 µM is 42.9%.

Q: And the MIC (Plasmodium falciparum [5])?
A: The MIC was 50 µg/mL (≈ 153 µM).

Q: And the MIC [6]?
A: Its MIC is 6.25 µg/mL (≈ 19.1 µM).

Q: What about the IC50 (Plasmodium falciparum [7]) of the same compound?
A: The IC50 was 4.86 µg/mL (≈ 14.8 µM).

Q: For `O=C(c1ccc(NCCn2cncn2)cc1)C1CC1c1ccc(Cl)cc1` (stereo not given), which “Ratio CC50/IC50” value [1] is on record?
A: The value was 11.7.

Q: And the CC50 at 72 h [2]?
A: Its CC50 at 72 h is 39.9 µg/mL (≈ 109 µM).

Q: What about the inhibition at 25 µM (Mycolicibacterium aurum [3]) of the same compound?
A: Its inhibition at 25 µM is 17.9%.

Q: And the inhibition at 50 µM (Mycolicibacterium aurum [4])?
A: Its inhibition at 50 µM is 30.1%.

Q: What about the MIC (Plasmodium falciparum [5]) of the same compound?
A: Its MIC is 10 µg/mL (≈ 27.3 µM).

Q: And the MIC [6]?
A: Its MIC is 12.5 µg/mL (≈ 34.1 µM).

Q: What about the IC50 (Plasmodium falciparum [7]) of the same compound?
A: Its IC50 is 3.41 µg/mL (≈ 9.3 µM).

Q: Which “Ratio CC50/IC50” value [1] does the source give for `CCCCCCCCCCCCCCCCNc1ccc(C(=O)C2CC2c2ccc(Cl)cc2)cc1` (stereo not given) here?
A: Its value is 89.68.

Q: And the CC50 at 72 h [2]?
A: The CC50 at 72 h was 410 µg/mL (≈ 826 µM).

Q: And the inhibition at 25 µM (Mycolicibacterium aurum [3])?
A: The inhibition at 25 µM was 36%.

Q: What about the inhibition at 50 µM (Mycolicibacterium aurum [4]) of the same compound?
A: The inhibition at 50 µM was 36.7%.

Q: What about the MIC (Plasmodium falciparum [5]) of the same compound?
A: Its MIC is 50 µg/mL (≈ 101 µM).

Q: What about the MIC [6] of the same compound?
A: The MIC was “Insoluble”.

Q: What about the IC50 (Plasmodium falciparum [7]) of the same compound?
A: The IC50 was 4.57 µg/mL (≈ 9.21 µM).

Q: For `O=C(c1ccc(NCc2ccco2)cc1)C1CC1c1ccc(Cl)cc1` (stereo not given), which “Ratio CC50/IC50” value [1] is on record?
A: The value was 149.64.

Q: And the CC50 at 72 h [2]?
A: The CC50 at 72 h was 256 µg/mL (≈ 727 µM).

Q: And the inhibition at 25 µM (Mycolicibacterium aurum [3])?
A: The inhibition at 25 µM was 16.5%.

Q: And the inhibition at 50 µM (Mycolicibacterium aurum [4])?
A: Its inhibition at 50 µM is 27.4%.

Q: And the MIC (Plasmodium falciparum [5])?
A: Its MIC is 10 µg/mL (≈ 28.4 µM).

Q: And the MIC [6]?
A: Its MIC is 3.12 µg/mL (≈ 8.87 µM).

Q: And the IC50 (Plasmodium falciparum [7])?
A: Its IC50 is 1.71 µg/mL (≈ 4.86 µM).
